Measurements as given in ChEMBL document CHEMBL2177013, “Synthesis and biological evaluation of tylophorine-derived dibenzoquinolines as orally active agents: exploration of the role of tylophorine e ring on biological activity” (J Med Chem, 2012).
≈ marks a conversion by molar mass, not a printed value. Calls of active or inactive are those of the source. The rule behind the calls is not given here.

What was measured:
[1] = Oral bioavailability in Sprague-Dawley rat at 3 mg/kg by HPLC-MS method; format: ADME, organism-based; settings: in vivo
Outline: (§1)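 Male rats (330−380 g, 9−10 weeks), jugular vein cannula implanted 1 day before, fasted. 3 mg/kg given iv or orally (n = 3) in DMA/PEG400 30/70 v/v. Blood (150 μL) drawn at 0, 2, 5 (iv only), 15, 30 min and 1, 2, 4, 6, 8, 12, 24 h; plasma analysed by HPLC-MS; noncompartmental analysis.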

[2] = Solubility in DMA; format: physicochemical
[3] = Solubility in DMSO; format: physicochemical
Outline: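 Compound dissolved in DMSO with sonication; maximal volume before precipitation measured and used to calculate saturation solubility.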

[4] = tested on: Transmissible gastroenteritis virus; experiment: Antiviral activity against Transmissible gastroenteritis virus infected in ST cells pre-treated 2 hrs before virus infection measured 6 hrs post virus infection by immunofluorescent assay; format: functional, organism-based; settings: Alphacoronavirus 1, ST
Outline: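 ST cells, with or without 2 h compound pretreatment (10 concentrations), infected with TGEV at MOI 10. Immunofluorescence with anti-spike and anti-nucleocapsid antibodies at 6 hpi. EC50 from dose–response curves, mean of at least three experiments, each in duplicate.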

[5] = Growth inhibition of human HONE1 cells; format: functional
Outline: (§2)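 Cells seeded per well: NUGC-3 4500, HONE-1 6000, MCF-7 6500, NCI-H460 2500, HepG2 10000, A549 5000; A549 grown in RPMI 1640 with 2 g/L NaHCO₃, 2 mM L-glutamine and 10% FBS. GI₅₀ = concentration giving 50% growth inhibition, mean of at least three experiments each in duplicate. Paclitaxel served as positive control.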

NUGC-3 = experiment: Growth inhibition of human NUGC3 cells; format: functional; outline: as §2
SF-268 = experiment: Growth inhibition of human SF268 cells; format: functional
Outline: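 SF-268 glioblastoma cells seeded 7500 cells/well in 96-well plates; growth inhibition measured with compound. GI50 as mean of at least three experiments, each in duplicate; paclitaxel positive control.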

NCI-H460 [6] = experiment: Growth inhibition of human NCI-H460 cells; format: functional; outline: as §2
MCF7 [7] = experiment: Growth inhibition of human MCF7 cells; format: functional; outline: as §2
[8] = AUC (0 to infinity) in Sprague-Dawley rat at 3 mg/kg, po by HPLC-MS method; format: ADME, organism-based; design: dose 3 mg/kg, route oral, time infinity; settings: plasma
Outline: (§3)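 Male rats (330−380 g, 9−10 weeks old), jugular vein cannulated 1 day before dosing, fasted; 3 mg/kg iv or oral in DMA/PEG400 (30/70, v/v), n = 3. Blood (150 μL) drawn at 0, 2, 5 (iv only), 15, 30 min and 1, 2, 4, 6, 8, 12, 24 h, kept on ice; plasma analysed by HPLC-MS; noncompartmental analysis.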

[9] = Tmax in Sprague-Dawley rat at 3 mg/kg, po by HPLC-MS method; format: ADME, organism-based; design: dose 3 mg/kg, route oral; settings: in vivo; outline: as §1
[10] = Cmax in Sprague-Dawley rat at 3 mg/kg, po by HPLC-MS method; format: ADME, organism-based; design: dose 3 mg/kg, route oral; settings: in vivo; outline: as §1
[11] = Apparent elimination half life in Sprague-Dawley rat at 3 mg/kg, po by HPLC-MS method; format: ADME, organism-based; design: dose 3 mg/kg, route oral; settings: in vivo, read-out: betat1/2(app) (converted); outline: as §1
[12] = AUC (0 to infinity) in Sprague-Dawley rat at 3 mg/kg, iv by HPLC-MS method; format: ADME, organism-based; design: time infinity, dose 3 mg/kg, route intravenous; settings: plasma; outline: as §3
[13] = Volume of distribution at steady state in Sprague-Dawley rat at 3 mg/kg, iv by HPLC-MS method; format: ADME, organism-based; design: dose 3 mg/kg, route intravenous; settings: in vivo, read-out: Vdss; outline: as §1
[14] = Clearance in Sprague-Dawley rat at 3 mg/kg, iv by HPLC-MS method; format: ADME, organism-based; design: dose 3 mg/kg, route intravenous; settings: in vivo; outline: as §1
[15] = Apparent elimination half life in Sprague-Dawley rat at 3 mg/kg, iv by HPLC-MS method; format: ADME, organism-based; design: dose 3 mg/kg, route intravenous; settings: in vivo, read-out: betat1/2(app) (converted); outline: as §1
[16] = tested on: Transmissible gastroenteritis virus; experiment: Antiviral activity against Transmissible gastroenteritis virus infected in ST cells assessed as reduction in caspase-3 activation pre-treated before virus infection measured 16 hrs post virus infection by Western blotting; format: functional, organism-based
Outline: (§4)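 ST cells pretreated with compound, then infected with TGEV. Western blot for nucleocapsid (N) protein, caspase 3 (cleavage of procaspase 3) and GAPDH at 16 hpi. Representative of at least three independent experiments.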

[17] = tested on: Transmissible gastroenteritis virus; experiment: Antiviral activity against Transmissible gastroenteritis virus infected in ST cells assessed as reduction in N-protein expression pre-treated before virus infection measured 16 hrs post virus infection by Western blotting; format: functional, organism-based; outline: as §4
RAW264.7 [18] = experiment: Reduction in LPS/INFgamma-induced COX2 protein expression in mouse RAW264.7 cells incubated for 20 hrs by Western blotting; format: functional, cell-based
Outline: (§5)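 LPS/IFNγ-stimulated RAW264.7 cells treated with compound for 20 h. iNOS, COX-2 and GAPDH detected by Western blot; representative of at least three independent experiments.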

RAW264.7 [19] = experiment: Reduction in LPS/INFgamma-induced iNOS protein expression in mouse RAW264.7 cells incubated for 20 hrs by Western blotting; format: functional, cell-based; outline: as §5
A549 [20] = experiment: Induction of c-Jun protein accumulation in human A549 cells incubated for 24 hrs by Western blotting; format: functional, cell-based
A549 [21] = experiment: Down regulation of cyclin A2 expression in human A549 cells incubated for 24 hrs by Western blotting; format: functional, cell-based
NCI-H460 [22] = experiment: Induction of c-Jun protein accumulation in human NCI-H460 cells incubated for 24 hrs by Western blotting; format: functional, cell-based
NCI-H460 [23] = experiment: Down regulation of cyclin A2 expression in human NCI-H460 cells incubated for 24 hrs by Western blotting; format: functional, cell-based
MCF7 [24] = experiment: Induction of c-Jun protein accumulation in human MCF7 cells incubated for 24 hrs by Western blotting; format: functional, cell-based
MCF7 [25] = experiment: Down regulation of cyclin A2 expression in human MCF7 cells incubated for 24 hrs by Western blotting; format: functional, cell-based
[26] = Cytotoxicity against mouse RAW264.7 cells; format: cell-based
Outline: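 RAW264.7 cells stimulated with LPS/IFNγ and compound-treated in parallel with the NO assay; CC50 taken as concentration giving 50% inhibition of cell growth. Mean of at least three experiments, each in duplicate.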

RAW264.7 [27] = experiment: Antiinflammatory activity in mouse RAW264.7 cells assessed as inhibition of LPS-induced nitric oxide production incubated for 18 hrs by nitrate/nitrite assay; format: functional, cell-based; settings: RAW264.7, 18 h
Outline: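 RAW264.7 seeded 65000 cells/well, cultured 24 h, then medium replaced with complete medium containing IFNγ (20 ng/mL)/LPS (5 μg/mL) plus compound at various concentrations for 18 h; nitric oxide measured by Nitrate/Nitrite kit. EC50 as mean of at least three experiments, each in duplicate.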

A549 [28] = experiment: Growth inhibition of human A549 cells; format: functional; outline: as §2
HepG2 = experiment: Growth inhibition of human HepG2 cells; format: functional; outline: as §2
Murine hepatitis virus [29] = experiment: Antiviral activity against Murine hepatitis virus JHM infected in mouse DBT cells assessed as reduction in N-protein expression at 0.2 to 2 uM pre-treated 1 hr before virus infection and measured 24 hrs post infection by immunofluorescent assay; format: functional, organism-based
Outline: (§6)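 DBT murine astrocytoma cells in DMEM/10% heat-inactivated FBS, seeded 2.8 × 10⁵ cells/well the day before infection. Medium switched to DMEM/2% FBS, compound added 1 h before MHV-JHM infection at MOI 0.005. Cytopathic effect viewed by phase contrast and N protein by immunofluorescence at 24 hpi.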

Murine hepatitis virus [30] = experiment: Antiviral activity against Murine hepatitis virus JHM infected in mouse DBT cells assessed as reduction in virus-induced cytopathic effect at 0.2 to 2 uM pre-treated 1 hr before virus infection and measured 24 hrs post infection by phase contrast microscopy; format: functional, organism-based; outline: as §6
[31] = AUC (0 to infinity) in Sprague-Dawley rat at 1.5 mg/kg, po by HPLC-MS method; format: ADME, organism-based; design: time infinity, dose 1.5 mg/kg, route oral; settings: plasma
Outline: (§7)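 Male rats (330−380 g, 9−10 weeks old) fitted with a jugular vein cannula 1 day before dosing and fasted; 1.5 mg/kg given iv or orally in DMA/PEG400 (50/50, v/v), n = 3. Blood (150 μL) drawn at 0, 2, 5 (iv only), 15, 30 min and 1, 2, 4, 6, 8, 12, 24 h. Plasma analysed by HPLC-MS; parameters by noncompartmental analysis.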

[32] = Tmax in Sprague-Dawley rat at 1.5 mg/kg, po by HPLC-MS method; format: ADME, organism-based; design: dose 1.5 mg/kg, route oral; settings: in vivo; outline: as §7
[33] = Cmax in Sprague-Dawley rat at 1.5 mg/kg, po by HPLC-MS method; format: ADME, organism-based; design: dose 1.5 mg/kg, route oral; settings: in vivo; outline: as §7
[34] = Apparent elimination half life in Sprague-Dawley rat at 1.5 mg/kg, po by HPLC-MS method; format: ADME, organism-based; design: dose 1.5 mg/kg, route oral; settings: in vivo, read-out: betat1/2(app) (converted); outline: as §7
[35] = AUC (0 to infinity) in Sprague-Dawley rat at 1.5 mg/kg, iv by HPLC-MS method; format: ADME, organism-based; design: time infinity, dose 1.5 mg/kg, route intravenous; settings: plasma; outline: as §7
[36] = Volume of distribution at steady state in Sprague-Dawley rat at 1.5 mg/kg, iv by HPLC-MS method; format: ADME, organism-based; design: dose 1.5 mg/kg, route intravenous; settings: in vivo, read-out: Vdss; outline: as §7
[37] = Clearance in Sprague-Dawley rat at 1.5 mg/kg, iv by HPLC-MS method; format: ADME, organism-based; design: dose 1.5 mg/kg, route intravenous; settings: in vivo; outline: as §7
[38] = Apparent elimination half life in Sprague-Dawley rat at 1.5 mg/kg, iv by HPLC-MS method; format: ADME, organism-based; design: dose 1.5 mg/kg, route intravenous; settings: in vivo, read-out: betat1/2(app) (converted); outline: as §7
[39] = Oral bioavailability in Sprague-Dawley rat at 1.5 mg/kg by HPLC-MS method; format: ADME, organism-based; settings: in vivo; outline: as §7

Compound	bioavailability [1] [%]	solubility [2]	solubility [3] [mM]	EC50 [4] [µM]	GI50 [5] [µM]	GI50 (NUGC-3) [µM]	GI50 (SF-268) [µM]	GI50 (NCI-H460 [6]) [µM]	GI50 (MCF7 [7]) [µM]	Activity [16]	Activity [17]	Activity (RAW264.7 [18])	Activity (RAW264.7 [19])	Activity (A549 [20])	Activity (A549 [21])	Activity (NCI-H460 [22])	Activity (NCI-H460 [23])	Activity (MCF7 [24])	CC50 [26] [µM]	EC50 (RAW264.7 [27]) [µM]	further results
COc1cc2c3c(c4cc(OC)c(OC)cc4c2cc1OC)CN1CCCCC1C3 (configuration not stated)	53	soluble	12.3 (≈ 5.01 mg/mL)	0.03	0.14	0.14	0.14	0.1	0.11												
CCCN1CCc2c(c3cc(OC)c(OC)cc3c3cc(OC)c(OC)cc23)C1	62.8	soluble	50 (≈ 19.8 mg/mL)	0.83	1.21	0.47		0.45	0.51	Active	Active	Active	Active	Active	Active	Active	Active	Active	> 4	1.38	AUC(0-inf) [8]: 515 ng·h/mL; Tmax [9]: 4 h; Cmax [10]: 87 ng/mL; half-life [11]: 2.4 h; AUC(0-inf) [12]: 824 ng·h/mL; Vd [13]: 9 L/kg; clearance [14]: 60.8 mL/min/kg; half-life [15]: 2.7 h; Activity (MCF7 [25]): Active; GI50 (A549 [28]): 0.73 µM; GI50 (HepG2): 0.77 µM
COc1cc2c3c(c4cc(OC)c(OC)cc4c2cc1OC)CN1CCC[C@@H]1C3 [TYLOPHORINE]	66	soluble	10 (≈ 3.93 mg/mL)	0.08	0.27	0.19	0.27	0.23	0.24	Active	Active	Active	Active	Active	Active	Active	Active	Active	1.24	0.27	Activity (Murine hepatitis virus [29]): Active; Activity (Murine hepatitis virus [30]): Active; Activity (MCF7 [25]): Active
COc1cc2c(cc1OC)[C@@H]1[C@@H](O)[C@@H]3CCC(=O)N3C[C@@H]1c1cc(OC)c(OC)cc1-2 [TYLOPHOVATINE C]																					AUC(0-inf) [31]: 453 ng·h/mL; Tmax [32]: 4.3 h; Cmax [33]: 39 ng/mL; half-life [34]: 7.6 h; AUC(0-inf) [35]: 448 ng·h/mL; Vd [36]: 12.4 L/kg; clearance [37]: 37.6 mL/min/kg; half-life [38]: 4.6 h; bioavailability [39]: 54.3%
CCN1CCc2c(c3cc(OC)c(OC)cc3c3cc(OC)c(OC)cc23)C1		soluble	50 (≈ 19.1 mg/mL)	1.65	1.57	0.62		1.01	0.75										> 4	1.42	GI50 (A549 [28]): 0.97 µM; GI50 (HepG2): 1 µM
